Published values collected from several papers.
Compare with care: the assays were run in different laboratories.

| SMILES | host | medium | route | dose | notes | Cmax |
| --- | --- | --- | --- | --- | --- | --- |
| CC(=Nc1ccc(N=Cc2cnccn2)cc1)N(C)C | male Sprague-Dawley rat | plasma | oral | 200 mg/kg |  | 397 ng/mL |
| O=C1c2ccncc2C(=O)c2c1[nH]c1ccccc21 | rat | plasma | intravenous | 1 mg/kg | single dose | 3.25 µM |
| O=c1cc(-c2ccc(O)c(O)c2)oc2cc(O)cc(O)c12 | male Sprague-Dawley rat | plasma | oral | 30 mg/kg |  | 40.1 ng/mL |
| Nc1ccc(/C=C/C(=O)NCc2cc3cc(-c4ccc(C(=O)N5CCC(F)(F)CC5)cc4)cc(-c4ccc(F)cc4)c3o2)cn1 | rat | plasma | oral | 3 mg/kg |  | 5990 ng/mL |
| O=C(C=Cc1ccccc1)Nc1cc(-c2ccnc(N3CCC(O)CC3)c2)ccn1 | female Sprague-Dawley rat | plasma | intravenous | 5 mg/kg |  | 324 ng/mL |
| O=C1CC[C@H](N2Cc3cc(N4CCN(CC5CCN(c6ccc([C@@H]7c8ccc(O)cc8CC[C@@H]7c7ccccc7)cc6)CC5)CC4)ccc3C2=O)C(=O)N1 | male Sprague-Dawley rat | plasma | oral | 20 mg/kg | fed | 1040 ng/mL |
| CC1(CN)CCN(c2cnc3c(Sc4ccncc4Cl)n[nH]c3n2)CC1 | male Sprague-Dawley rat | plasma | oral | 10 mg/kg |  | 142 ng/mL |
| COc1ccc2cc3n(c(=O)c2c1OC)CCc1cc2c(cc1-3)OCO2 | male Sprague-Dawley rat | blood | oral | 50 mg/kg |  | 233 ng/mL |
| C[C@H]1[C@@H](O)O[C@@H]2O[C@@]3(C)CC[C@H]4[C@H](C)CC[C@@H]1[C@@]24OO3 | Sprague-Dawley rat | plasma | oral | 10 mg/kg |  | 227 ng/mL |
| N#C[C@@]12C[C@@H]1[C@@H](n1cnc3c(N[C@@H](C4CCC4)C4CC4)nc(I)nc31)[C@H](O)[C@@H]2O | male Wistar rat | plasma | oral | 1 mg/kg |  | 6.73 ng/mL |
| Cc1c(C(=O)O)ccc2c3n(nc12)[C@@H]1[C@H](C3)N(CC2CC2)[C@@]2(C(=O)Nc3cc(Cl)ccc32)[C@H]1c1cccc(Cl)c1F | male rat | plasma | oral | 2 mg/kg |  | 5.7 µM |
